Experimental data published in ChEMBL document CHEMBL1126893, “Synthesis and CLOGP correlation of imidooxy anticonvulsants” (J Med Chem, 1993).

Key:
Assay type in all cases: functional
Mus musculus [1] = test: Anticonvulsant activity was measured by rotarod toxicity test on mice at 4 hr at the dose of 100 mg/kg; number of animals protected/number of animals tested, 0/4
Mus musculus [2] = test: Anticonvulsant activity was measured by rotarod toxicity teston mice at 0.50 hr at the dose of 50 mg/kg; number of animals protected/number of animals tested, 0/4
Mus musculus [3] = test: Anticonvulsant activity was measured by subcutaneous pentylenetetrazole test on mice at 30 min at the dose of 300 mg/kg; number of animals protected/number of animals tested, 5/5
Mus musculus [4] = test: Anticonvulsant activity was measured by rotarod toxicity test on mice at 30 min at the dose of 100 mg/kg; number of animals protected/number of animals tested, 0/8
Mus musculus [5] = test: Anticonvulsant activity was measured by rotarod toxicity test on mice at 4 h at the dose of 300 mg/kg; number of animals protected/number of animals tested, 0/2
Mus musculus [6] = test: Anticonvulsant activity was measured by rotarod toxicity test on mice at 30 min at the dose of 300 mg/kg; number of animals protected/number of animals tested, 0/4
Mus musculus [7] = test: Anticonvulsant activity was measured by maximal electroshock test on mice at 0.50 hr at the dose of 50 mg/kg; number of animals protected/number of animals tested, 0/4
Mus musculus [8] = test: Anticonvulsant activity was measured by rotarod toxicity test on mice at 2 hr at the dose of 50 mg/kg; number of animals protected/number of animals tested, 0/4
Mus musculus [9] = test: Anticonvulsant activity was measured by rotarod toxicity teston mice at 0.25 hr at the dose of 50 mg/kg; number of animals protected/number of animals tested, 0/4
Mus musculus [10] = test: Anticonvulsant activity was measured by maximal electroshock test on mice at 2 hr at the dose of 50 mg/kg; number of animals protected/number of animals tested, 2/4
Mus musculus [11] = test: Anticonvulsant activity was measured by subcutaneous pentylenetetrazole test on mice at 4 h at the dose of 300 mg/kg; number of animals protected/number of animals tested, 0/1
Mus musculus [12] = test: Anticonvulsant activity was measured by subcutaneous pentylenetetrazole test on mice at 4 hr at the dose of 100 mg/kg; number of animals protected/number of animals tested, 0/1
Mus musculus [13] = test: Anticonvulsant activity was measured by subcutaneous pentylenetetrazole test on mice at 30 min at the dose of 100 mg/kg; number of animals protected/number of animals tested, 2/5
Mus musculus [14] = test: Anticonvulsant activity was measured by maximal electroshock test on mice at 4 hr at the dose of 300 mg/kg; number of animals protected/number of animals tested, 0/1
Mus musculus [15] = test: Anticonvulsant activity was measured by maximal electroshock test on mice at 30 min at the dose of 300 mg/kg; number of animals protected/number of animals tested, 1/1
Mus musculus [16] = test: Anticonvulsant activity was measured by maximal electroshock test on mice at 30 min at the dose of 100 mg/kg; number of animals protected/number of animals tested, 1/3
Mus musculus [17] = test: Anticonvulsant activity was measured by maximal electroshock test on mice at 4 hr at the dose of 50 mg/kg; number of animals protected/number of animals tested, 0/4
Mus musculus [18] = test: Anticonvulsant activity was measured by maximal electroshock test on mice at 4 hr at the dose of 100 mg/kg; number of animals protected/number of animals tested, 0/3
Mus musculus [19] = test: Anticonvulsant activity was measured by rotarod toxicity test on mice at 4 hr at the dose of 50 mg/kg; number of animals protected/number of animals tested, number of animals protected/number of animals tested, 0/4
Mus musculus [20] = test: Anticonvulsant activity was measured by maximal electroshock test on mice at 0.25 hr at the dose of 50 mg/kg; number of animals protected/number of animals tested, 0/4
Mus musculus [21] = test: Time of peak effect of activity of compound was measured by both MES and sc Met test in mice
In short: (§1)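 Phase II quantification in mice after ip dosing. ED50 (scMet or MES) measured at the time of peak effect. TD50 (rotorod neurologic deficit) measured at the time of peak neurologic deficit. Medians and 95% confidence limits by the Litchfield-Wilcoxon method. Protective index = TD50/ED50. Time of peak effect determined in the MES or scMet test.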

Mus musculus [22] = test: Time of peak effect of toxicity of compound was measured by both MES and sc Met test in mice; in short: as §1
Mus musculus [23] = test: Anticonvulsant activity was measured by maximal electroshock test on mice at 4 hr at the dose of 50 mg/kg; number of animals protected/number of animals tested 0/4
Mus musculus [24] = test: Anticonvulsant activity was measured by rotarod toxicity test on mice at 4 hr at the dose of 100 mg/kg; number of animals protected/number of animals tested 0/4
Mus musculus [25] = test: Anticonvulsant activity was measured by rotarod toxicity test on mice at 1 hr at the dose of 50 mg/kg; number of animals protected/number of animals tested 0/4
Mus musculus [26] = test: Anticonvulsant activity was measured by subcutaneous pentylenetetrazole test on mice at 0.50 hr at the dose of 50 mg/kg; number of animals protected/number of animals tested 0/4
Mus musculus [27] = test: Anticonvulsant activity was measured by maximal electroshock test on mice at 0.25 hr at the dose of 50 mg/kg; number of animals protected/number of animals tested 0/4
Mus musculus [28] = test: Anticonvulsant activity was measured by subcutaneous pentylenetetrazole test on mice at 30 min at the dose of 300 mg/kg; number of animals protected/number of animals tested, 1/1
Mus musculus [29] = test: Anticonvulsant activity was measured by maximal electroshock test on mice at 30 min at the dose of 100 mg/kg; number of animals protected/number of animals tested, 2/3
Mus musculus [30] = test: Anticonvulsant activity was measured by rotarod toxicity test on mice at 4 hr at the dose of 50 mg/kg; number of animals protected/number of animals tested 0/4
Mus musculus [31] = test: Anticonvulsant activity was measured by maximal electroshock test on mice at 2 hr at the dose of 50 mg/kg; number of animals protected/number of animals tested 0/4
Mus musculus [32] = test: Anticonvulsant activity was measured by subcutaneous pentylenetetrazole test on mice at 30 min at the dose of 100 mg/kg; number of animals protected/number of animals tested, 0/1
Mus musculus [33] = test: Anticonvulsant activity was measured by rotarod toxicity teston mice at 0.25 hr at the dose of 50 mg/kg; number of animals protected/number of animals tested 0/4
Mus musculus [34] = test: Anticonvulsant activity was measured by maximal electroshock test on mice at 1 hr at the dose of 50 mg/kg; number of animals protected/number of animals tested 1/4
Mus musculus [35] = test: Anticonvulsant activity was measured by rotarod toxicity test on mice at 2 hr at the dose of 50 mg/kg;number of animals protected/number of animals tested 0/4
Mus musculus [36] = test: Anticonvulsant activity was measured by subcutaneous pentylenetetrazole test on mice at 4 hr at the dose of 100 mg/kg; number of animals protected/number of animals tested, 0/3
Mus musculus [37] = test: Anticonvulsant activity was measured by rotarod toxicity teston mice at 0.50 hr at the dose of 50 mg/kg; number of animals protected/number of animals tested 0/4
Mus musculus [38] = test: Anticonvulsant activity was measured by rotarod toxicity test on mice at 30 min at the dose of 300 mg/kg; number of animals protected/number of animals tested, 4/4
Mus musculus [39] = test: Anticonvulsant activity was measured by maximal electroshock test on mice at 0.50 hr at the dose of 50 mg/kg; number of animals protected/number of animals tested 0/4
Mus musculus [40] = test: Anticonvulsant activity was measured by rotarod toxicity test on mice at 4 hr at the dose of 300 mg/kg; number of animals protected/number of animals tested, 2/2

Question: Which Ratio (Mus musculus [1]) does the source give for O=C1CC2(CCCC2)C(=O)N1OCc1ccccc1C(F)(F)F here?
Answer: 0

Question: What about the Ratio (Mus musculus [2]) of the same compound?
Answer: 0

Question: What about the Ratio (Mus musculus [3]) of the same compound?
Answer: 5

Question: What about the Ratio (Mus musculus [4]) of the same compound?
Answer: 0

Question: What about the Ratio (Mus musculus [5]) of the same compound?
Answer: 0

Question: And the Ratio (Mus musculus [6])?
Answer: 0

Question: And the Ratio (Mus musculus [7])?
Answer: 0

Question: And the Ratio (Mus musculus [8])?
Answer: 0

Question: What about the Ratio (Mus musculus [9]) of the same compound?
Answer: 0

Question: And the Ratio (Mus musculus [10])?
Answer: 2

Question: And the Ratio (Mus musculus [11])?
Answer: 0

Question: And the Ratio (Mus musculus [12])?
Answer: 0

Question: What about the Ratio (Mus musculus [13]) of the same compound?
Answer: 2

Question: And the Ratio (Mus musculus [14])?
Answer: 0

Question: What about the Ratio (Mus musculus [15]) of the same compound?
Answer: 1

Question: And the Ratio (Mus musculus [16])?
Answer: 1

Question: What about the Ratio (Mus musculus [17]) of the same compound?
Answer: 0

Question: What about the Ratio (Mus musculus [18]) of the same compound?
Answer: 0

Question: And the Ratio (Mus musculus [19])?
Answer: 0

Question: What about the Ratio (Mus musculus [20]) of the same compound?
Answer: 0

Question: How did the TPE (Mus musculus [21]) turn out when CCC1(c2ccccc2)C(=O)NC(=O)NC1=O [PHENOBARBITAL] was run?
Answer: 1 toxicity

Question: What about the TPE (Mus musculus [22]) of the same compound?
Answer: 0.5

Question: For O=C1CC2(CCCC2)C(=O)N1OCc1cccc(Cl)c1, which Ratio (Mus musculus [23]) is on record?
Answer: 0

Question: What about the Ratio (Mus musculus [24]) of the same compound?
Answer: 0

Question: What about the Ratio (Mus musculus [25]) of the same compound?
Answer: 0

Question: What about the Ratio (Mus musculus [26]) of the same compound?
Answer: 0

Question: And the Ratio (Mus musculus [4])?
Answer: 0

Question: And the Ratio (Mus musculus [27])?
Answer: 0

Question: And the Ratio (Mus musculus [28])?
Answer: 1

Question: And the Ratio (Mus musculus [29])?
Answer: 2

Question: And the Ratio (Mus musculus [30])?
Answer: 0

Question: And the Ratio (Mus musculus [31])?
Answer: 0

Question: And the Ratio (Mus musculus [32])?
Answer: 0

Question: What about the Ratio (Mus musculus [33]) of the same compound?
Answer: 0

Question: What about the Ratio (Mus musculus [11]) of the same compound?
Answer: 0

Question: What about the Ratio (Mus musculus [14]) of the same compound?
Answer: 0

Question: What about the Ratio (Mus musculus [34]) of the same compound?
Answer: 1

Question: What about the Ratio (Mus musculus [35]) of the same compound?
Answer: 0

Question: And the Ratio (Mus musculus [36])?
Answer: 0

Question: And the Ratio (Mus musculus [15])?
Answer: 1

Question: What about the Ratio (Mus musculus [37]) of the same compound?
Answer: 0

Question: What about the Ratio (Mus musculus [38]) of the same compound?
Answer: 4

Question: What about the Ratio (Mus musculus [18]) of the same compound?
Answer: 0

Question: And the Ratio (Mus musculus [39])?
Answer: 0

Question: And the Ratio (Mus musculus [40])?
Answer: 2
